Values after ≈ are worked out from the molar mass of the structure shown.

For orientation: MIC means the least concentration at which growth counts as inhibited. What is called inhibition is the share of the control response that was lost under treatment.

What all share (format): functional
What all share (details): 168 h

For assay [1], the system named is Curvularia pallescens. As to the kind of experiment: Fungicidal activity against Cochliobolus pallescens assessed as mycelial inhibition at 28 +/- 2 degC measured after 7 days by food poison technique.
In assay [2] the test system is Fusarium oxysporum. As to the kind of experiment: Fungicidal activity against Fusarium oxysporum assessed as mycelial inhibition at 28 +/- 2 degC measured after 7 days by food poison technique.
Assay [3] concerns Colletotrichum falcatum. As to the kind of experiment: Fungicidal activity against Glomerella tucumanensis assessed as mycelial inhibition at 28 +/- 2 degC measured after 7 days by food poison technique.
Assay [4] relates to Curvularia pallescens. As to the kind of experiment: Fungicidal activity against Cochliobolus pallescens assessed as mycelial inhibition at 1000 ppm at 28 +/- 2 degC measured after 7 days by food poison technique. A digest of the protocol:
(§1)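 Poisoned-food test on oatmeal agar. The compound was dissolved in 0.5 cm3 of solvent and mixed into the medium to give the stated ppm. Controls received the same amount of solvent only. A 5 mm mycelial disk, cut from the periphery of a 2-week-old culture, was placed at the plate centre. Plates were incubated 7 days at 28 ± 2 °C, in triplicate. Percent inhibition = (dc − dt)/dc × 100, using mean colony diameters of control (dc) and treatment (dt).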

The test system of assay [5] is Curvularia pallescens. As to the kind of experiment: Fungicidal activity against Cochliobolus pallescens assessed as mycelial inhibition at 10 ppm at 28 +/- 2 degC measured after 7 days by food poison technique. The method, boiled down:
as §1

Assay [6] deals with Curvularia pallescens. As to the kind of experiment: Fungicidal activity against Cochliobolus pallescens assessed as mycelial inhibition at 100 ppm at 28 +/- 2 degC measured after 7 days by food poison technique. A digest of the protocol: as §1
Assay [7] concerns Fusarium oxysporum. As to the kind of experiment: Fungicidal activity against Fusarium oxysporum assessed as mycelial inhibition at 1000 ppm at 28 +/- 2 degC measured after 7 days by food poison technique. The method, boiled down:
as §1

Assay [8] concerns Fusarium oxysporum. As to the kind of experiment: Fungicidal activity against Fusarium oxysporum assessed as mycelial inhibition at 100 ppm at 28 +/- 2 degC measured after 7 days by food poison technique. A digest of the protocol: as §1
In assay [9] the test system is Colletotrichum falcatum. As to the kind of experiment: Fungicidal activity against Glomerella tucumanensis assessed as mycelial inhibition at 1000 ppm at 28 +/- 2 degC measured after 7 days by food poison technique. The method, boiled down:
as §1

Assay [10] has as its system Fusarium oxysporum. As to the kind of experiment: Fungicidal activity against Fusarium oxysporum assessed as mycelial inhibition at 10 ppm at 28 +/- 2 degC measured after 7 days by food poison technique. A digest of the protocol: as §1
For assay [11], the system named is Colletotrichum falcatum. As to the kind of experiment: Fungicidal activity against Glomerella tucumanensis assessed as mycelial inhibition at 100 ppm at 28 +/- 2 degC measured after 7 days by food poison technique. A digest of the protocol: as §1
Assay [12] deals with Colletotrichum falcatum. As to the kind of experiment: Fungicidal activity against Glomerella tucumanensis assessed as mycelial inhibition at 10 ppm at 28 +/- 2 degC measured after 7 days by food poison technique. A digest of the protocol:
as §1

As to `CCOP(=O)(OCC)S/C(=N/N=C/c1ccc(Cl)cc1)N1CCN(/C(=N\N=C\c2ccc(Cl)cc2)SP(=O)(OCC)OCC)CC1`, the MIC in assay [1], in assay [2] and in [3] was 1000 µg/mL (≈ 1.33 mM) in each case. Moreover, the inhibition at 1000 ppm in assay [4], in assay [7] and in assay [9] was 100% in each case. For the same compound, the inhibition at 10 ppm came to 66.6% in assay [5], 37.8% in assay [10] and 42.5% in [12]. The inhibition at 100 ppm in assay [6] turned out to be 88.2%; in assay [8], 76.2%; in assay [11], 72.8%.
On to `CCOP(=O)(OCC)S/C(=N/N=C/c1ccccc1)N1CCN(/C(=N\N=C\c2ccccc2)SP(=O)(OCC)OCC)CC1`, for which the inhibition at 1000 ppm came to 75% in assay [4], 66.5% in assay [7] and 73.4% in assay [9]. Besides, the figures for the inhibition at 10 ppm in assay [5], in assay [10] and in [12] were 32.8%, 24.8% and 25.8%, respectively. In addition, the values for the inhibition at 100 ppm in assay [6], in assay [8] and in [11] were 49.5%, 35.6% and 40.2%, respectively.
For the compound `S=C(N/N=C/c1ccccc1)N1CCN(C(=S)N/N=C/c2ccccc2)CC1`, the inhibition at 1000 ppm in assay [4] stood at 57.4%; in assay [7], 48.8%; in [9], 53.6%. The results for the inhibition at 10 ppm in [5], in assay [10] and in assay [12] were 20.6%, 14.3% and 14.1%, respectively. The inhibition at 100 ppm turned out to be 32.1% in assay [6], 25.6% in [8] and 28.9% in [11].
On to `S=C(N/N=C/c1ccc(Cl)cc1)N1CCN(C(=S)N/N=C/c2ccc(Cl)cc2)CC1`, for which the figures for the inhibition at 1000 ppm in assay [4], in [7] and in assay [9] were 68.4%, 64.8% and 68.2%, respectively. Also, the results for the inhibition at 10 ppm in assay [5], in [10] and in [12] were 38.5%, 28.7% and 24.8%, respectively. In addition, the inhibition at 100 ppm in assay [6] worked out at 49.2%; in [8], 41.6%; in assay [11], 35.4%.
With `COC(=O)NC(=S)Nc1ccccc1NC(=S)NC(=O)OC` [THIOPHANATE METHYL], the minimal inhibitory concentration (MIC) in assay [1], in [2] and in assay [3] was 4000 µg/mL (≈ 11.7 mM) throughout.
As for `COc1ccc(/C=N/NC(=S)N2CCN(C(=S)N/N=C/c3ccc(OC)cc3)CC2)cc1`, the inhibition at 1000 ppm in assay [4] was determined as 67.2%; in assay [7] it was 66.8%; in assay [9], 65.9%. The inhibition at 10 ppm is 28.6% in assay [5], 35.3% in [10] and 22.1% in assay [12]. Also, the inhibition at 100 ppm in [6] is 45.8%; in [8], 40.2%; in assay [11], 37.6%.
For `CCOP(=O)(OCC)S/C(=N/N=C/c1ccc(OC)cc1)N1CCN(/C(=N\N=C\c2ccc(OC)cc2)SP(=O)(OCC)OCC)CC1`, the MIC in assay [1], in assay [2] and in assay [3] was 1000 µg/mL (≈ 1.35 mM) throughout. Moreover, the inhibition at 1000 ppm in assay [4], in assay [7] and in assay [9] was 100% each time. Further, the inhibition at 10 ppm is 42.2% in assay [5], 53.2% in assay [10] and 36.4% in assay [12]. The inhibition at 100 ppm in assay [6] stood at 80.5%; in assay [8], 70.6%; in assay [11], 58.6%.
Take `COC(=O)Nc1nc2ccccc2[nH]1` [CARBENDAZIM]: the minimal inhibitory concentration (MIC) in assay [1] was 4000 µg/mL (≈ 20.9 mM); in assay [2], 3000 µg/mL (≈ 15.7 mM); in assay [3], 4000 µg/mL (≈ 20.9 mM).
Take `CCOP(=O)(OCC)S/C(=N/N=C/c1ccccc1Cl)N1CCN(/C(=N\N=C\c2ccccc2Cl)SP(=O)(OCC)OCC)CC1`: the values for the inhibition at 1000 ppm in [4], in [7] and in [9] were 88.2%, 100% and 85.6%, respectively. For the same compound, the inhibition at 10 ppm was determined as 47.7% in assay [5], 56.8% in assay [10] and 55.2% in assay [12]. Also, the inhibition at 100 ppm is 86.8% in assay [6], 82.4% in [8] and 70.6% in [11].
Take `S=C(N/N=C/c1ccccc1Cl)N1CCN(C(=S)N/N=C/c2ccccc2Cl)CC1`: the figures for the inhibition at 1000 ppm in [4], in assay [7] and in assay [9] were 66.2%, 69.2% and 60.3%, respectively. Besides, the inhibition at 10 ppm in assay [5] stood at 27.4%; in assay [10], 25.5%; in assay [12] it was 21.2%. The inhibition at 100 ppm in [6] amounted to 47.3%; in assay [8], 42%; in [11], 30.8%.
As to `O=[N+]([O-])c1ccc(/C=N/NC(=S)N2CCN(C(=S)N/N=C/c3ccc([N+](=O)[O-])cc3)CC2)cc1`, the inhibition at 1000 ppm in [4] was found to be 59.6%; in assay [7], 44.8%; in [9], 46.6%. In addition, the inhibition at 10 ppm in assay [5] is 22.7%; in [10], 16.2%; in assay [12] it was 11.6%. In addition, the inhibition at 100 ppm is 31.1% in assay [6], 23.9% in [8] and 24.3% in assay [11].
As for `CCOP(=O)(OCC)S/C(=N\N=C\c1ccc([N+](=O)[O-])cc1)N1CCN(/C(=N\N=C\c2ccc([N+](=O)[O-])cc2)SP(=O)(OCC)OCC)CC1`, the inhibition at 1000 ppm in assay [4] is 89.2%; in [7], 62.6%; in [9], 65.2%. Besides, the inhibition at 10 ppm in assay [5] is 35.6%; in [10] it was 27.5%; in [12], 25.8%. For the same compound, the inhibition at 100 ppm in assay [6] is 58.2%; in assay [8] it was 40.2%; in assay [11], 40.8%.

Values taken from ChEMBL document CHEMBL3046592, “Organophosphorus derivatives containing piperazine dithiosemicarbazones as chemotherapeutants against fungal pathogens of sugarcane” (2005).
